Activity calls are given as the source filed them. No cut-off for these calls is given here.
Columns and labels:
HCT-116 = assay: Antiproliferative activity against human HCT116 cells after 48 hrs by MTT assay; assay type: functional, cell-based; settings: HCT-116, 48 h
Method in brief: (§1)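 Cells grown to log phase in RPMI 1640 + 10% FBS, seeded at 2 × 10^4 cells/mL (100 µL/well) and preincubated 24 h at 37 °C, 5% CO2. Compounds added at preset concentrations; MS275 as positive reference. After 48 h exposure, MTT (2.5 mg/mL in PBS) for 4 h, then SDS–isobutanol–HCl solubilization overnight at 37 °C; OD 570 nm. Triplicate wells per concentration, assays repeated ≥3 times; IC50 reported.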

A549 = assay: Antiproliferative activity against human A549 cells after 48 hrs by MTT assay; assay type: functional, cell-based; settings: A549, 48 h; method in brief: as §1
Histone deacetylase 1 = Histone deacetylase 1 (Homo sapiens, UniProt Q13547); assay: Inhibition of HDAC1 in human HeLa cell lysate using KI-104 as substrate after 40 mins by fluorescence analysis; assay type: cell-free
Chain of Histone deacetylase 1 (Q13547 whole entry): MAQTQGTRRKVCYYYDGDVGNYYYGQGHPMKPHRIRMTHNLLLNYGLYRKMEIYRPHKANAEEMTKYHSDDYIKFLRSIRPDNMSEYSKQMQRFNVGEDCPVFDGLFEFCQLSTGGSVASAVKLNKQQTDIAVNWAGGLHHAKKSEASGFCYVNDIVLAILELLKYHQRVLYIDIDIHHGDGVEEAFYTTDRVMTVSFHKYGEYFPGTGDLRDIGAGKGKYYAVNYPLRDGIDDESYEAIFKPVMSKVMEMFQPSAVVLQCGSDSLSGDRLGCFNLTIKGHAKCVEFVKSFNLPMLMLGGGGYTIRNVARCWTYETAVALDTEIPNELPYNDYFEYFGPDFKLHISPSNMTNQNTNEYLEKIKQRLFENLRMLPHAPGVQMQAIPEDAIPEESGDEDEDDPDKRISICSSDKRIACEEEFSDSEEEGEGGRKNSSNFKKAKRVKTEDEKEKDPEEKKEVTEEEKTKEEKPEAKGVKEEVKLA

Histone deacetylase 2 = Histone deacetylase 2 (Homo sapiens, UniProt Q92769); assay: Inhibition of HDAC2 in human HeLa cell lysate using KI-104 as substrate after 40 mins by fluorescence analysis; assay type: cell-free
Chain of Histone deacetylase 2 (Q92769 whole entry): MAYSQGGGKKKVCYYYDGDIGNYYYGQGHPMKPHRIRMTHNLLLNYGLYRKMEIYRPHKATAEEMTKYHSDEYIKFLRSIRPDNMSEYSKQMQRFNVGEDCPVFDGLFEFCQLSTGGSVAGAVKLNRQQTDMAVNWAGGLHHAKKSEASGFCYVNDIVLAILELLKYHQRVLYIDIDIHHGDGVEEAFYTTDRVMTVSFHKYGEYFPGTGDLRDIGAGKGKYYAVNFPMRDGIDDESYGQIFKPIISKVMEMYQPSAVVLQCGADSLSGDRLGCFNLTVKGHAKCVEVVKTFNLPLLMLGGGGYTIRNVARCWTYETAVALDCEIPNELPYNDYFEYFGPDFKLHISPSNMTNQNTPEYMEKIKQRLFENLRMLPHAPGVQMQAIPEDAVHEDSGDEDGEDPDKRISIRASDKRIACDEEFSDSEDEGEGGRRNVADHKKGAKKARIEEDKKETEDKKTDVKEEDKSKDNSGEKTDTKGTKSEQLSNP

[1] = biological target: Histone deacetylase (Homo sapiens) (UniProt Q13547+O15379+Q9UBN7+Q92769+Q9UQL6+Q8WUI4+Q9BY41+Q96DB2+P56524+Q9UKV0+Q969S8); settings: HCT-116, 0.1 to 0.8 uM

Compound | IC50 (HCT-116) [µM] | IC50 (A549) [µM] | IC50 (Histone deacetylase 1) [µM] | IC50 (Histone deacetylase 2) [µM] | inhibition [1]
Cc1ccc(-c2nn(-c3ccccc3)cc2/C=C\C(=O)Nc2ccc(Cl)cc2)cc1 | 7.65 | 15.4 | 3.65 | 5.86 | 
Cc1ccc(-c2nn(-c3ccccc3)cc2/C=C\C(=O)Nc2ccc(Br)cc2)cc1 | 7.16 | 11.8 | 3.33 | 5.02 | 
COc1ccc(-c2nn(-c3ccccc3)cc2/C=C\C(=O)Nc2ccccc2)cc1 | 2.09 | 9.85 | 1.76 | 2.67 | 
COc1ccc(NC(=O)/C=C\c2cn(-c3ccccc3)nc2-c2ccc(C)cc2)cc1 | 9.81 | > 20 | 4.05 | 6.45 | 
Cc1ccc(-c2nn(-c3ccccc3)cc2/C=C\C(=O)Nc2ccccc2)cc1 | 10.4 | 16.1 | 4.06 | 8.75 | 
O=C(/C=C\c1cn(-c2ccccc2)nc1-c1ccc(Br)cc1)Nc1ccccc1 | 10.7 | > 20 | 3.43 | 6.52 | 
O=C(/C=C\c1cn(-c2ccccc2)nc1-c1ccc(Br)cc1)Nc1ccc(Br)cc1 | 8.16 | 12.2 | 2.83 | 4.87 | 
COc1ccc(NC(=O)/C=C\c2cn(-c3ccccc3)nc2-c2ccc(Br)cc2)cc1 | 9.69 | > 20 | 3.31 | 5.35 | 
O=C(/C=C\c1cn(-c2ccccc2)nc1-c1ccc(Br)cc1)Nc1ccc(Cl)cc1 | 8.37 | 15.8 | 2.98 | 4.99 | 
COc1ccc(NC(=O)/C=C\c2cn(-c3ccccc3)nc2-c2ccc(OC)cc2)cc1 | 2.12 | 8.59 | 1.73 | 3.02 | 

Now those with a lower IC50 (HCT-116), led by results:

IC50 (HCT-116) [µM] | IC50 (A549) [µM] | IC50 (Histone deacetylase 1) [µM] | IC50 (Histone deacetylase 2) [µM] | inhibition [1] | Compound
0.62 | 3.71 | 0.42 | 0.55 | inactive | O=C(/C=C\c1cn(-c2ccccc2)nc1-c1ccc([N+](=O)[O-])cc1)Nc1ccc(Br)cc1
0.64 | 3.72 | 0.46 | 0.57 |  | O=C(/C=C\c1cn(-c2ccccc2)nc1-c1ccc([N+](=O)[O-])cc1)Nc1ccc(Cl)cc1
1.56 | 8.04 | 1.09 | 2.36 |  | COc1ccc(-c2nn(-c3ccccc3)cc2/C=C\C(=O)Nc2ccc(Cl)cc2)cc1
1.53 | 7.47 | 1.05 | 2.17 |  | COc1ccc(-c2nn(-c3ccccc3)cc2/C=C\C(=O)Nc2ccc(Br)cc2)cc1
0.85 | 5.18 | 0.92 | 1.15 |  | O=C(/C=C\c1cn(-c2ccccc2)nc1-c1ccc([N+](=O)[O-])cc1)Nc1ccccc1
< 0.1 | < 0.1 |  |  |  | Nc1ccccc1NC(=O)c1ccc(CNC(=O)OCc2cccnc2)cc1 [ENTINOSTAT]
1.08 | 5.17 | 1.02 | 1.15 |  | COc1ccc(NC(=O)/C=C\c2cn(-c3ccccc3)nc2-c2ccc([N+](=O)[O-])cc2)cc1

— ChEMBL document CHEMBL2046430, “Synthesis, biological evaluation and molecular docking studies of 3-(1,3-diphenyl-1H-pyrazol-4-yl)-N-phenylacrylamide derivatives as inhibitors of HDAC activity” (Bioorg Med Chem, 2012)
